Experimental data reported in ChEMBL document CHEMBL1147223, “Saponins from Cussonia bancoensis and their inhibitory effects on nitric oxide production” (J Nat Prod, 2003).

Assays:
RAW264.7 [1] = assay: Inhibition of LPS-induced nitric oxide production in mouse RAW264.7 cells by Griess method; assay type: functional, cell-based
Outline: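 RAW 264.7 murine macrophages were grown in DMEM with 10% FBS, penicillin and streptomycin at 37 °C under 5% CO2, then stimulated with LPS for 24 h. Nitrite in the medium was measured by Griess reaction (sulfanilamide/naphthylethylenediamine, 10 min at room temperature, A550) against a NaNO2 standard curve. IC50 is the concentration giving a 50% decrease in NO; values are the mean of four independent experiments.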

RAW264.7 [2] = assay: Cytotoxicity against LPS-stimulated mouse RAW264.7 cells by Griess method; assay type: cell-based

`C[C@H]1[C@H](C)CC[C@]2(C(=O)O)CC[C@]3(C)C(=CC[C@@H]4[C@@]5(C)CC[C@H](O)[C@@](C)(CO)[C@@H]5CC[C@]43C)[C@H]12` gave an IC50 (RAW264.7 [1]) of 2.6 µM and an IC50 (RAW264.7 [2]) of 11 µM.

For `C[C@H]1[C@H](C)CC[C@]2(C(=O)O)CC[C@]3(C)C(=CC[C@@H]4[C@@]5(C)CC[C@H](O[C@@H]6O[C@H](CO)[C@@H](O)[C@H](O)[C@H]6O)[C@@](C)(CO)[C@@H]5CC[C@]43C)[C@H]12`, the IC50 (RAW264.7 [1]) was 22.1 µM and the IC50 (RAW264.7 [2]) was 126 µM.

`C[C@H]1[C@H](C)CC[C@]2(C(=O)O)CC[C@]3(C)C(=CC[C@@H]4[C@@]5(C)CC[C@H](O[C@@H]6OC[C@H](O)[C@H](O)[C@H]6O)[C@@](C)(CO)[C@@H]5CC[C@]43C)[C@H]12` was tested, and the IC50 (RAW264.7 [1]) was 47.9 µM and the IC50 (RAW264.7 [2]) was 124 µM.

`CC(=N)NCCCC[C@H](N)C(=O)O` [L-NIL] was tested, and the IC50 (RAW264.7 [1]) was 18.6 µM and the IC50 (RAW264.7 [2]) was > 200 µM.

`C[C@H]1[C@H](C)CC[C@]2(C(=O)O)CC[C@]3(C)C(=CC[C@@H]4[C@@]5(C)CC[C@H](O)C(C)(C)[C@@H]5CC[C@]43C)[C@H]12` [URSOLIC ACID] showed an IC50 (RAW264.7 [1]) of 46.9 µM and an IC50 (RAW264.7 [2]) of 58.5 µM.
